# Screens from PubChem.
# Rows were chosen to be rich in hits. Some 2.9% of all compounds tested hit in one or more screens of this group.
# 5HT1a ag: human 5-HT1a receptor agonists, primary screen, cell-based, CHO, Ga15 NFAT-bla reporter. CHO 5-HT1a Ga15 NFAT-bla reporter, FRET ratio; 0% basal, 100% maximal reference agonist. activation, % at 10 µM. 5-hydroxytryptamine receptor 1A (Homo sapiens), P08908. AID 567, 2006. 65,000 compounds, 0.56% hits;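 active means activation above the screen-wide mean activation plus 3 SD, cut at about 19% in these data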;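 further: 0% = DMSO wells and 100% = 5-CT at EC100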
# HTR1E agonist: 5-HT1E receptor agonists, primary screen, cell-based, HTS; 5-hydroxytryptamine receptor 1E (Homo sapiens), P28566; CHO 5-HT1E Ga15 NFAT-bla reporter, FRET; 0% DMSO wells, 100% control agonist wells; activation, % at 6 µM; 65,000 compounds, 0.69% hits; AID 574, 2007;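 active means activation above a set limit, the screen-wide mean activation plus 3 SD, cut at about 8.5% in these data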;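 further: 100% = positive control agonist at 1 µM giving full maximal response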
# S1P1 ag pot: S1P1 agonists and agonism potentiators, primary screen, cell-based, primary and confirmation screens, CRE-bla reporter | 56,000 compounds, 0.57% hits | activation, % at 9.5 µM | S1P1 CRE-bla cells, forskolin, beta-lactamase FRET, potentiator mode; S1P1 agonist co-added at EC20, 2 nM; 100% = saturating reference agonist, 0% = basal | Sphingosine 1-phosphate receptor 1 (Homo sapiens), P21453 | AID 449, 2006;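 active means activation above a cutoff set at the mean activation of all tested compounds plus 3 SD, cut at about 54% in these data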;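 further: forskolin at 4 µM as EC80 and the EC20 agonist is SEW2871; 100% = SEW2871 at its EC100 plus forskolin at EC80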
# 5HT1E antag: 5-HT1E receptor antagonists, primary screen, cell-based, HTS | 65,000 compounds, 0.99% hits | inhibition, % at 6 µM | AID 571, 2007 | CHO 5-HT1E Ga15 NFAT-bla reporter, FRET, antagonist;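 active means inhibition above a set limit, the mean inhibition across every tested compound plus 3 SD, cut at about 29% in these data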;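 further: signal is the 460 over 535 nm emission ratio of beta-lactamase substrate; 0% = agonist plus DMSO wells and 100% = wells without agonist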
# 5-HT1A blocker: human 5-HT1a receptor antagonists, primary screen, cell-based, CHO, Ga15 NFAT-bla reporter. CHO 5-HT1a Ga15 NFAT-bla reporter, antagonist mode. inhibition, % at 10 µM. 62,000 compounds, 0.68% hits. AID 612, 2007;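 active means inhibition above the mean of all tested compounds plus 3 SD, cut at about 43% in these data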;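 further: receptor stimulated by 5-CT agonist at 100 nM near EC80; beta-lactamase reporter measured by ratiometric fluorescence of a cleavable substrate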
# S1P3 agonist: human S1P3 receptor agonists, primary screen, cell-based, primary and confirmation, NFAT-BLA reporter; Sphingosine 1-phosphate receptor 3 (Homo sapiens), Q99500; S1P3 NFAT-BLA reporter cells, agonism, FRET ratio; relative to 1 µM S1P, basal subtracted; activation, % at 4.5 µM; 60,000 compounds, 0.1% hits; AID 373, 2006;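 active means activation above the screen-wide mean plus 3 SD, cut at about 4.5% in these data, passing the limit was not always enough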
# Target sequence (Q99500 whole entry, looked up): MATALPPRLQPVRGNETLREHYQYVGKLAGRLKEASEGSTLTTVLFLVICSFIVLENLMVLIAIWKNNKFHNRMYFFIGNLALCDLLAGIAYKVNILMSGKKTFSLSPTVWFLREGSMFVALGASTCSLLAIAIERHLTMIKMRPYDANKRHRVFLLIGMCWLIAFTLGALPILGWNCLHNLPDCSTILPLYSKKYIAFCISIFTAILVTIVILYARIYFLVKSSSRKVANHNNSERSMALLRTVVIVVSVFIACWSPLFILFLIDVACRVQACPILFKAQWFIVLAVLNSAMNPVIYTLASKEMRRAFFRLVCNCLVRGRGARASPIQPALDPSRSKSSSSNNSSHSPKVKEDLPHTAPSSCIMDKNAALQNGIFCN
#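 material = human S1P3 NFAT-BLA reporter CHO cells | schedule = 4 h compound at 37 °C, 2 h substrate at RT | measured by = fluorescent BLA substrate, ex 405 nm, em 460/535 nm ratio | controls = 1 µM S1P reference | replication = primary once, confirmation triplicate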
# The depositor's hits bear a star; · = not tested or not shown.
SMILES,5HT1a ag,HTR1E agonist,S1P1 ag pot,5HT1E antag,5-HT1A blocker,S1P3 agonist
COc1ccc(/C(O)=C2/C(=O)C(=O)N(CCCN(C)C)C2c2ccco2)cc1Cl (stereo not drawn),-2,-1,4,0,·,-4
COc1ccc(S(=O)(=O)N2CCC(n3cnc4cc(C(F)(F)F)ccc43)CC2)cc1,3,22*,-10,4,-13,0
COC(=O)c1ccc(NC(=O)CSc2nnc(COc3ccccc3)n2C)cc1,-1,0,·,-7,0,-1
CCn1c2ccccc2c2nnc(SCC(=O)c3ccccc3)nc21,3,-1,-70,31*,-13,0
NC(Cc1ccc2nonc2c1)C(=O)O (stereo not drawn),54*,0,-11,-11,3,0
COC(=O)c1nc2n(n1)C(c1cc(OC)ccc1OC)C(C(=O)OC1CCCCC1)=C(C)N2 (stereo not drawn),2,-2,·,13,15,·
COc1ccc(C2=Nn3c(nnc3-c3ccccc3OC)SC2)cc1OC,-1,2,-62,87*,75*,0
CC1(C)CC(=O)C2=C(C1)NC(SCC(=O)Nc1ccccc1)=C(C#N)C21CCCCC1,2,-1,20,3,10,-1
O=C(NCCc1ccc(Cl)cc1)c1ncn[nH]1,-1,10*,-11,6,-4,0
COCCn1c(COc2cccc(OC)c2)nnc1SCC(=O)N1CCOCC1,1,19*,2,1,4,0
CCCCNC(=O)Nc1ccnn1C1CCCCC1,0,0,·,3,-7,·
COc1cc2c(cc1OC)CN(Cc1cccs1)CC2,-2,13*,-19,0,4,0
O=C(NCCCN1CCCC1=O)c1cccc(N2CCCC2=O)c1,-2,-1,-10,9,3,-1
N#Cc1c(N)n(CCOC(=O)c2cccc(Br)c2)c2nc3ccccc3nc12,31*,5,-90,6,·,2
CCOc1ccc(-c2noc(-c3ccncc3)n2)cc1OCC,0,0,109*,-10,-4,17*
CCn1c(SCC(=O)N2CCN(c3ccc(F)cc3)CC2)nnc1-c1ccncc1,0,0,-28,-8,0,-1
COc1ccccc1N1CCN(c2nc(-c3ccccc3)cc(C(F)(F)F)n2)CC1,-3,-1,·,-6,2,·
COC(=O)c1[nH]c2cc(OC)c(OC)cc2c1NC(=O)CN1CCN(Cc2ccccc2)CC1,1,0,-29,39*,7,0
Cn1c(N)c(C(=O)c2cc(-c3ccccn3)nc3ccccc23)c(=O)[nH]c1=O,-4,-1,-24,-2,3,1
CCNc1nc(SCc2ccccc2)nc(N2CCOCC2)n1,1,0,2,36*,8,0
Cn1c(=O)cc(SCC(=O)NCCCN2CCOCC2)c2ccccc21,-3,-1,-8,6,0,-1
Cn1cccc1C(=O)c1ccc(Cl)cc1Cl,-3,0,0,11,4,-1
Cn1nc(C(C)(C)C)cc1C(=O)NCc1ccc(N2CCCC2=O)cc1,1,1,56*,1,0,-1
COc1cc(CN2CCN(c3ccccc3F)CC2)cc(OC)c1O,1,14*,·,2,4,0
O=c1[nH]cnc2cc(Cl)ccc12,50*,-2,11,1,5,-1
SMILES,5HT1a ag,HTR1E agonist,S1P1 ag pot,5HT1E antag,5-HT1A blocker,S1P3 agonist
CCOC(=O)CSc1nnc(-c2ccc(OC)cc2OC)o1,-2,0,-3,4,-7,-1
O=C(C1CCN(S(=O)(=O)N2CCOCC2)CC1)N1CCN(c2ccccc2)CC1,-5,3,-22,-5,-6,0
Cc1cc(/C=N/n2cnnc2)c(C)n1-c1ccc(OCc2ccccc2F)cc1,-3,0,142*,29*,36,-1
CCOC(=O)N1CCC(Nc2c(NCCCN(C)Cc3ccccc3)c(=O)c2=O)CC1,-2,0,-15,-8,-8,0
COCCn1cnnc1SCC(=O)c1ccc(S(=O)(=O)N2CCCC2)cc1,-2,0,0,1,-2,0
Clc1ccccc1CNc1ncnc2nc[nH]c12,47*,1,9,-10,3,-1
O=C(O)CCC(=O)Nc1nnc(C(F)(F)F)s1,-2,-1,7,8,-4,-2
Cn1cc(/C=N/n2cnc3scc(-c4ccccc4)c3c2=O)c2ccccc21,3,-1,29,30*,10,-1
O=C(O)C1CCCCC1C(=O)N1CC=C(c2ccccc2)CC1 (stereo not drawn),6,22*,12,3,3,-1
O=C(NCC1CCCO1)C1CCN(C(=O)c2ccc(Br)cc2)CC1 (stereo not drawn),-2,0,·,-3,-4,0
CCCCOc1cccc(C(=O)Nc2ccc(N3CCN(CC)CC3)cc2)c1,-5,0,-34,1,9,-1
CCOC(=O)N1CCN(C(=O)c2ccc3c(c2)NC(=O)C(N2CCOCC2)S3)CC1 (stereo not drawn),-2,0,0,-5,8,1
CC1=C(C(=O)OC2CCCCC2)C(c2ccco2)C2=C(CC(C)(C)CC2=O)N1 (stereo not drawn),0,0,·,44*,23,-1
CC1c2[nH]c3ccccc3c2CCN1C(=O)Nc1ccccc1 (stereo not drawn),-3,1,15,5,30,0
COc1cc(C2NC(=O)NC(C)=C2C(=O)OC2CCCC(C)C2)ccc1O (stereo not drawn),0,1,-34,4,4,-2
COc1cc(-c2nnc3n2N=C(c2ccccc2)CS3)cc(OC)c1OC,-1,0,-18,51*,2,-1
O=C(NC1CCCC1)C1C2C=CC3(CN(Cc4cccs4)C(=O)C13)O2 (stereo not drawn),1,2,4,0,-5,0
